Experimental data of several laboratories.
Each line is one published result; the experiments were not run side by side.
Organism: Escherichia coli
Read-out: microbial growth

| Structure (SMILES) | assay | test system | conditions | MIC |
| --- | --- | --- | --- | --- |
| CC(C)(O/N=C(\C(=O)N[C@@H]1C(=O)N2C(C(=O)[O-])=C(C[n+]3ccccc3)CS[C@H]12)c1csc(N)n1)C(=O)O | broth dilution |  |  | 0.125 µg/mL |
| Cc1nn(-c2ccccc2)c2c1C(c1ccc(Cl)cc1)N(C(=O)c1ccncc1)N2 (stereo not drawn) |  | MTCC739 | 24 h | > 100 µg/mL |
| CC(O)CSc1nnc(-c2ccccc2)n1-c1ccccc1 (stereo not drawn) |  |  |  | 11000 µg/mL |
| Cc1[nH]c(C(=O)Nc2ccc(C(=O)NCc3n[nH]c(=O)o3)cc2N2CCNCC2)c(Cl)c1Cl.Cl | broth dilution | ATCC25922 |  | > 32 µg/mL |
| C[C@@H](O)[C@H]1C(=O)N2C(C(=O)O)=C(S[C@@H]3CN[C@H](C(=O)N(C)C)C3)[C@H](C)[C@H]12 | broth dilution |  |  | ≤ 0.06 µg/mL |
| O=C(N[C@H](CO)[C@H](O)c1ccc([N+](=O)[O-])cc1)C(Cl)Cl |  |  | 24 h | 2.5 to 5 µM |
| Cc1ccccc1NC(=O)C=Cc1ccc(O)c(O)c1 | broth dilution | ATCC25922 |  | 4 µg/mL |
| CC(O)CSc1nnc(-c2cc3ccccc3o2)n1-c1ccccc1 (stereo not drawn) |  |  |  | 10000 µg/mL |
| O=C(C=Cc1ccc(O)c(O)c1)OCCc1ccccc1 | broth dilution | ATCC25922 |  | 32 µg/mL |
| Cc1[nH]c(C(=O)Nc2ccc(C(=O)NCc3n[nH]c(=O)o3)cc2N2CCN(C(=O)OC(C)(C)C)CC2)c(Cl)c1Cl | broth dilution | ATCC25922 |  | > 32 µg/mL |
| C[C@@H](O)[C@H]1C(=O)N2C(C(=O)O)=C(S[C@@H]3CN[C@H](C(=O)N(C)C)C3)[C@H](C)[C@H]12 | broth dilution | ATCC25922 | 20 h | < 0.5 µg/mL |
| COc1ccc(C2c3c(C)nn(-c4ccccc4)c3NN2C(=O)c2ccncc2)cc1 (stereo not drawn) |  | MTCC739 | 24 h | 32 µg/mL |
| Cc1[nH]c(C(=O)Nc2ccc(C(=O)NCC(=O)O)cc2N2CC[C@@H](N)C2)c(Cl)c1Cl.Cl | broth dilution | ATCC25922 |  | > 32 µg/mL |
| Cc1nn(-c2ccccc2)c2c1C(c1c[nH]c3ccccc13)N(C(=O)c1ccncc1)N2 (stereo not drawn) |  | MTCC739 | 24 h | > 100 µg/mL |
| CO/N=C(\C(=O)N[C@@H]1C(=O)N2C(C(=O)O)=C(CSc3nc(=O)c(O)nn3C)CS[C@H]12)c1csc(N)n1 | broth dilution |  |  | ≤ 0.5 µg/mL |
| Cc1[nH]c(C(=O)Nc2ccc(C(=O)NCC(=O)O)cc2N2CC[C@@H](NC(=O)OC(C)(C)C)C2)c(Cl)c1Cl | broth dilution | ATCC25922 |  | > 32 µg/mL |
| Cc1nn(-c2ccccc2)c2c1C(c1ccc(O)cc1)N(C(=O)c1ccncc1)N2 (stereo not drawn) |  | MTCC739 | 24 h | 16 µg/mL |
| CN(C)c1cc(NC(=O)CNC(C)(C)C)c(O)c2c1C[C@H]1C[C@H]3[C@H](N(C)C)C(O)=C(C(N)=O)C(=O)[C@@]3(O)C(O)=C1C2=O | broth dilution |  |  | ≤ 0.06 µg/mL |
| O=C(C=Cc1ccc(O)c(O)c1)Oc1cccc2cccnc12 | broth dilution | ATCC25922 |  | 4 µg/mL |
| Cc1[nH]c(C(=O)Nc2ccc(-c3n[nH]c(=O)o3)cc2N2CC[C@H](N)C2)c(Cl)c1Cl.Cl | broth dilution | ATCC25922 |  | 8 µg/mL |
| Cc1ccc(-c2nnc(SCC(C)O)n2-c2ccccc2)cc1 (stereo not drawn) |  |  |  | 12500 µg/mL |
| O=C(C=Cc1ccc(O)c(O)c1)Oc1ccccc1 | broth dilution | ATCC25922 |  | 8 µg/mL |
| CC(C)(C)OC(=O)N1CCN(c2cc(C(=O)NCC(=O)O)ccc2NC(=O)c2cc(Br)c(Br)[nH]2)CC1 | broth dilution | ATCC25922 |  | > 32 µg/mL |
| C[C@H]1COc2c(N3CCN(C)CC3)c(F)cc3c(=O)c(C(=O)O)cn1c23 |  | BW25113 |  | 0.16 µg/mL |
| CC(C)(C)OC(=O)N[C@H]1CCN(c2cc(C(=O)NCC(=O)O)ccc2NC(=O)c2cc(Br)c(Br)[nH]2)C1 | broth dilution | ATCC25922 |  | > 32 µg/mL |
| COc1cc(Cc2cnc(N)nc2N)cc(OC)c1OC | broth dilution | ATCC25922 |  | 8 µg/mL |
| CC1(C)S[C@@H]2[C@H](NC(=O)[C@H](N)c3ccc(O)cc3)C(=O)N2[C@H]1C(=O)O | broth dilution |  |  | ≤ 0.06 µg/mL |
| O=C(O)c1cn(C2CC2)c2cc(N3CCNCC3)c(F)cc2c1=O |  | MTCC739 | 24 h | 32 µg/mL |
| Cl.N[C@@H]1CCN(c2cc(C(=O)NCC(=O)O)ccc2NC(=O)c2cc(Br)c(Br)[nH]2)C1 | broth dilution | ATCC25922 |  | > 32 µg/mL |
| CN(C)[C@@H]1C(O)=C(C(N)=O)C(=O)[C@@]2(O)C(O)=C3C(=O)c4c(O)cccc4[C@@](C)(O)[C@H]3C[C@@H]12 | broth dilution | ATCC25922 |  | 16 µg/mL |
